Reference: ChEMBL document CHEMBL1629660, “Pharmacodynamics of tigecycline against phenotypically diverse Staphylococcus aureus isolates in a murine thigh model” (Antimicrob Agents Chemother, 2009)

How the values were obtained:
[1] = Protein binding in methicillin-sensitive Staphylococcus aureus ATCC 29213-infected neutropenic ICR mouse serum at 12.5 mg/kg, sc by HPLC; type: ADME, organism-based; parameters: dose 12.5 mg/kg, route subcutaneous; conditions: read-out: PB (converted)
[2] = AUC (0 to 24 hrs) in neutropenic ICR mouse infected with Staphylococcus aureus ATCC 29213 at 50 mg/kg, sc by HPLC; type: ADME, organism-based; parameters: time < 24 hr, dose 50 mg/kg, route subcutaneous; conditions: plasma
Outline: (§1)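 Neutropenic female ICR mice (cyclophosphamide 150 and 100 mg/kg ip, 4 days and 1 day before inoculation), both thighs inoculated im with ~10^7 CFU/ml of ATCC 29213. Single sc doses of 50, 25, 12.5 or 6.25 mg/kg. Cardiac blood taken from groups of six at 8–12 times over 0.5–24 h. Serum measured by HPLC (linear 0.05–5 µg/ml). Two-compartment fit by nonlinear least squares; AUC by trapezoidal rule.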

[3] = fAUC/MIC in community acquired methicillin-resistant Staphylococcus aureus isolate 156 infected-immunocompetent ICR mouse at 12.5 […], sc QD; type: functional
Outline: (§2)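 Derived from neutropenic-mouse serum PK (HPLC, two-compartment fit) with ultrafiltration protein-binding correction, divided by modal MIC.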

Staphylococcus aureus [4] = experiment: Antimicrobial activity against community-acquired methicillin-resistant Staphylococcus aureus isolate 156 infected in neutropenic ICR mouse assessed as decrease in bacterial density at 1.56 to 400 mg/kg, sc after 24 hrs; type: functional; conditions: dose mg/kg 1.56-400; route subcutaneous
Outline: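 Female ICR mice (~25 g) made neutropenic with cyclophosphamide 150 and 100 mg/kg ip, 4 and 1 days before infection. Each thigh inoculated im with 0.1 ml of ~10^7 CFU/ml from an overnight subculture. Tigecycline sc (0.2 ml) given 2 h later as single or multiple doses of 1.56–50 mg/kg, 1.56–400 mg/kg/day, 3 mice/group. Saline-injected controls. Thighs harvested at 24 h, homogenized in saline, plated on blood agar; log10 CFU change vs 0-h controls.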

[5] = r2 for fAUC/MIC in community acquired methicillin-resistant Staphylococcus aureus isolate 144-infected neutropenic ICR mouse
[6] = fAUC/MIC in methicillin-sensitive Staphylococcus aureus ATCC 25923-infected neutropenic ICR mouse at 80% effective exposure index; type: functional
[7] = fAUC/MIC in community acquired methicillin-resistant Staphylococcus aureus isolate 144-infected neutropenic ICR mouse at 80% effective exposure index; type: functional
Outline: (§3)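 Single-dose serum PK in infected neutropenic mice (sc 6.25–50 mg/kg; HPLC; two-compartment fit; AUC by trapezoidal rule; lower doses simulated). Free fraction from ultrafiltration of spiked mouse serum, in triplicate. Free exposures divided by modal MIC and plotted against 24-h log10 CFU change with a sigmoidal Emax model; EI50, EI80 and stasis values read from the fitted curves.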

Staphylococcus aureus [8] = experiment: Antimicrobial activity against methicillin-sensitive Staphylococcus aureus ATCC 29213 infected in neutropenic ICR mouse assessed as change in bacterial load after 24 hrs; type: functional
Outline: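 Neutropenic ICR mice had both thighs inoculated with ~10^7 CFU/ml; dosing began 2 h later. Groups of three received 1.56–400 mg/kg/day sc as single or divided doses, with saline-dosed controls. Thighs were homogenized and plated on blood agar at 24 h. Read-out was the log10 CFU/ml change relative to 0-h controls.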

[9] = r2 of fCmax/MIC in hospital-acquired methicillin-resistant Staphylococcus aureus isolate 56-infected neutropenic ICR mouse
[10] = fAUC/MIC in hospital-acquired methicillin-resistant Staphylococcus aureus isolate 152-infected neutropenic ICR mouse at 50% effective exposure index; type: functional; outline: as §3
[11] = fAUC/MIC in methicillin-sensitive Staphylococcus aureus ATCC 29213-infected neutropenic ICR mouse at 50% effective exposure index; type: functional
Outline: (§4)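 fT>MIC, fCmax/MIC and fAUC/MIC were built from the serum pharmacokinetics, protein binding, modal broth-microdilution MIC (triplicate, CLSI) and 24-h thigh CFU change. Each index was fit to a sigmoidal Emax model. EI50, EI80 and stasis exposures were taken from each isolate's curve.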

[12] = fAUC/MIC in community acquired methicillin-resistant Staphylococcus aureus isolate 156 infected-immunocompetent ICR mouse at 1.56 […], sc QD; type: functional; outline: as §2
[13] = fAUC/MIC in community acquired methicillin-resistant Staphylococcus aureus isolate 156 infected-immunocompetent ICR mouse at […], sc QD; type: functional
[14] = fAUC/MIC in community acquired methicillin-resistant Staphylococcus aureus isolate 147-infected neutropenic ICR mouse at 50% effective exposure index; type: functional; outline: as §3
Acinetobacter baumannii = experiment: Antimicrobial activity against carbapenem-intermediate,-resistant Acinetobacter baumannii assessed as decrease in bacterial count at 0.7 times of MIC after 24 hrs by time kill analysis; type: functional
[15] = fAUC/MIC in methicillin-sensitive Staphylococcus aureus ATCC 29213-infected neutropenic ICR mouse at 80% effective exposure index; type: functional; outline: as §4
[16] = Protein binding in methicillin-sensitive Staphylococcus aureus ATCC 29213-infected neutropenic ICR mouse serum at 25 mg/kg, sc by HPLC; type: ADME, organism-based; parameters: dose 25 mg/kg, route subcutaneous; conditions: read-out: PB (converted)
[17] = Tmax in neutropenic ICR mouse infected with Staphylococcus aureus ATCC 29213 at 6.25 mg/kg, sc by HPLC; type: ADME, organism-based; parameters: dose 6.25 mg/kg, route subcutaneous; conditions: in vivo; outline: as §1
[18] = fAUC/MIC in hospital-acquired methicillin-resistant Staphylococcus aureus isolate 56-infected neutropenic ICR mouse at 80% effective exposure index; type: functional; outline: as §3
[19] = fAUC/MIC in hospital-acquired methicillin-resistant Staphylococcus aureus isolate 152-infected neutropenic ICR mouse at stasis dose; type: functional; outline: as §3
[20] = r2 of fT>MIC in methicillin-sensitive Staphylococcus aureus ATCC 25923-infected neutropenic ICR mouse
[21] = Elimination half life in neutropenic ICR mouse infected with methicillin-sensitive Staphylococcus aureus ATCC 29213 at 25 mg/kg, sc by HPLC; type: ADME, organism-based; parameters: dose 25 mg/kg, route subcutaneous; conditions: in vivo, read-out: beta t1/2 (converted); outline: as §1
[22] = r2 of fCmax/MIC in community acquired methicillin-resistant Staphylococcus aureus isolate 147-infected neutropenic ICR mouse
[23] = fAUC/MIC in community acquired methicillin-resistant Staphylococcus aureus isolate 147-infected neutropenic ICR mouse at 80% effective exposure index; type: functional; outline: as §3
[24] = fAUC/MIC in hospital-acquired methicillin-resistant Staphylococcus aureus isolate 152-infected neutropenic ICR mouse at 80% effective exposure index; type: functional; outline: as §3
[25] = AUC (0 to 24 hrs) in neutropenic ICR mouse infected with Staphylococcus aureus ATCC 29213 at 25 mg/kg, sc by HPLC; type: ADME, organism-based; parameters: time < 24 hr, dose 25 mg/kg, route subcutaneous; conditions: plasma; outline: as §1
[26] = r2 of fT>MIC in methicillin-sensitive methicillin-sensitive Staphylococcus aureus ATCC 29213-infected neutropenic ICR mouse
[27] = Cmax in neutropenic ICR mouse infected with Staphylococcus aureus ATCC 29213 at 6.25 mg/kg, sc by HPLC; type: ADME, organism-based; parameters: dose 6.25 mg/kg, route subcutaneous; conditions: in vivo; outline: as §1
[28] = fAUC/MIC in methicillin-sensitive Staphylococcus aureus ATCC 29213-infected neutropenic ICR mouse at stasis dose; type: functional; outline: as §4

CN(C)c1cc(NC(=O)CNC(C)(C)C)c(O)c2c1C[C@H]1C[C@H]3[C@H](N(C)C)C(O)=C(C(N)=O)C(=O)[C@@]3(O)C(O)=C1C2=O [TIGECYCLINE]
fraction unbound [1]: 0.121 | AUC(0-t) at 24 h [2]: 49200 ng·h/mL | fAUC/MIC [3]: 8.8 | CFU (Staphylococcus aureus [4]): 1.5 | r2 [5]: 0.954 | fAUC/MIC [6]: 7 | fAUC/MIC [7]: 3.2 | log10CFU/ml (Staphylococcus aureus [8]): 2.3 | r2 [9]: 0.704 | fAUC/MIC [10]: 1.5 | fAUC/MIC [11]: 0.6 | fAUC/MIC [12]: 1.8 | fAUC/MIC [13]: 3.6 | fAUC/MIC [14]: 1.5 | log10cfu (Acinetobacter baumannii): 2 | fAUC/MIC [15]: 4.1 | fraction unbound [16]: 0.075 | Tmax [17]: 4.8 min | fAUC/MIC [18]: 4.2 | fAUC/MIC [19]: 1.6 | r2 [20]: 0.872% | half-life [21]: 11.8 h | r2 [22]: 0.892 | fAUC/MIC [23]: 3.5 | fAUC/MIC [24]: 2.8 | AUC(0-t) at 24 h [25]: 25200 ng·h/mL | r2 [26]: 0.699% | Cmax [27]: 1680 ng/mL | fAUC/MIC [28]: 0.5
